Calls of active or inactive are those of the source. The calls are words filed in the database; no cut-off is given here.

One data set deals with HL-60. In words: Cytotoxicity in human HL60 cells assessed as reduction in cell viability incubated for 48 hrs by MTT assay. It is filed as functional, cell-based. The method in brief: (§1)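 Human tumour lines grown in DMEM with 10% fetal calf serum, 37 °C, 5% CO2, passaged at 60–70% confluency. About 5000 cells/well seeded in triplicate and grown 24 h. Medium then replaced with medium containing compound at various concentrations. After 48 h, MTT (5 mg/mL) added for 4 h. DMSO-soluble formazan read at 590 nm. Doxorubicin served as positive control.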
On the technique in general: Tetrazolium dyes change colour on reduction, which living cells bring about.

Data set [1] concerns K562. Nature of the data set: Toxicity in human K562 cells assessed as reduction in cell viability up to 10 uM incubated for 72 hrs by MTT assay. The following applies: k562, 72 h. It is filed as cell-based. The method in brief: (§2)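 K562 leukaemia cells seeded at equal numbers per well and exposed for 72 h to doxorubicin (1 or 2 μM), the test agent at varying concentrations, or both. Surviving cells counted relative to untreated control. Significance was taken as P < 0.05.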

Data set [2] can be described thus: Toxicity in human K562 cells assessed as reduction in cell viability incubated for 72 hrs by MTT assay. The data set is classed as cell-based. The following applies: read-out: LD50. The method, boiled down:
(§3)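 K562 cells were grown in DMEM with 10% fetal calf serum at 37 °C in 5% CO2. About 5000 cells per well were seeded and grown 24 h. Medium was then replaced with medium holding various compound concentrations for 72 h. Viability was measured by MTT (4 h), reading formazan in DMSO at 590 nm. Survival was compared with untreated control, in triplicate.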

For data set [3], the system named is K562. In words: Potentiation of doxorubicin-induced cytotoxicity in human K562 cells assessed as induction of cell death in presence of doxorubicin incubated for 72 hrs by MTT assay. It is filed as functional, cell-based. As to conditions: K562, 72 h. The method, boiled down: as §2
Data set [4] has as its system K562. In words: Potentiation of doxorubicin-induced cytotoxicity in human K562 cells assessed as induction of cell death at 1 to 10 uM in presence of 2 uM doxorubicin incubated for 72 hrs by MTT assay. It is filed as functional, cell-based. The method in brief:
as §2

For data set [5], the system named is K562. In words: Potentiation of doxorubicin-induced cytotoxicity in human K562 cells assessed as induction of cell death at 3 to 10 uM in presence of 1 uM doxorubicin incubated for 72 hrs by MTT assay. The data set is classed as functional, cell-based. The method, boiled down:
as §2

The subject of a further data set is MCF7. Nature of the data set: Cytotoxicity in human MCF7 cells assessed as reduction in cell viability incubated for 48 hrs by MTT assay. It is filed as functional, cell-based. The method in brief:
as §1

In a further data set the test system is MDA-MB-231. Nature of the data set: Cytotoxicity in human MDA-MB-231 cells assessed as reduction in cell viability incubated for 48 hrs by MTT assay. The data set is classed as functional, cell-based. The method, boiled down: as §1
Data set [6] relates to K562. In words: Toxicity in human K562 cells assessed as induction of apoptotic cell death at 4 uM incubated for 72 hrs by Annexin V/propidium iodide staining based assay. The following applies: k562, 72 h. The method in brief:
(§4)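 K562 cells treated for 72 h with doxorubicin, the test agent, or the two combined. They were then stained with labelled annexin V and propidium iodide to show surface phosphatidylserine, and imaged by fluorescence microscopy.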

Data set [7] deals with K562. In words: Potentiation of doxorubicin-induced cytotoxicity in human K562 cells assessed as induction of cell death at 4 uM in presence of 1 uM doxorubicin incubated for 72 hrs by MTT assay. The data set is classed as functional. The method, boiled down:
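K562 cells were grown in DMEM with 10% FCS at 37 °C in 5% CO2 and seeded at about 5000 cells per well for 24 h. They were cotreated for 72 h with 1 or 2 μM doxorubicin plus varying test compound up to 10 μM. Survival was read by MTT at 590 nm against untreated control, in triplicate. Significance was set at P < 0.05.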

In data set [8] the test system is K562. In words: Cytotoxicity in human K562 cells assessed as reduction in cell viability incubated for 48 hrs by MTT assay. It is filed as functional, cell-based. As to conditions: K562, 48 h. The method in brief:
as §1

For data set [9], the system named is K562. Nature of the data set: Potentiation of doxorubicin-induced apoptotic cell death in human K562 cells at 4 uM in presence of 1 uM doxorubicin incubated for 72 hrs by Annexin V/propidium iodide staining based assay. It is filed as functional. The method in brief:
as §4

Data set [10] deals with K562. In words: Potentiation of doxorubicin-induced cytotoxicity in human K562 cells assessed as induction of cell death in presence of 1 uM doxorubicin incubated for 72 hrs by MTT assay. The data set is classed as functional. As to conditions: K562, 72 h, read-out: MEC. The method, boiled down: as §2
Another data set relates to A549. Nature of the data set: Cytotoxicity in human A549 cells assessed as reduction in cell viability incubated for 48 hrs by MTT assay. It is filed as functional, cell-based. The method in brief:
as §1

Data set [11] has as its system K562. In words: Cytotoxicity in human K562 cells assessed as reduction in cell viability incubated for 72 hrs by MTT assay. It is filed as functional. As to conditions: K562, 72 h, read-out: LD50 (the source's name). The method, boiled down:
as §3

The test system of data set [12] is K562. In words: Induction of apoptotic cell death in human K562 cells at 1 uM incubated for 72 hrs by Annexin V/propidium iodide staining based assay. It is filed as functional. The method in brief: as §4
Data set [13] deals with K562. In words: Cytotoxicity in human K562 cells assessed as induction of cell death at 1 uM incubated for 72 hrs by MTT assay. It is filed as functional. The method in brief:
as §3

As for `CCCCCCCCCCCC(=O)O[C@H]1[C@H](O[C@@H]2[C@@H](O[C@@H]3O[C@@H](C)[C@H](OC(=O)[C@@H](C)CC)[C@@H](O)[C@H]3O)[C@H]3OC(=O)CCCCCCCCC[C@@H](CCCCC)O[C@@H]4O[C@H](C)[C@H](O)[C@H](O)[C@H]4O[C@@H]3O[C@H]2C)O[C@@H](C)[C@H](O[C@@H]2O[C@@H](C)[C@H](O)[C@@H](O)[C@H]2O)[C@H]1O`, the outcome with HL-60, with MCF7, in the data set on MDA-MB-231 and in the data set on A549 was inactive. Besides, the Activity entry is given as “Non-Toxic” with K562 [1], “Non-Toxic” with K562 [6] and 47% in the data set with K562 [7]. In addition, the CC50 at 72 h in data set [2] amounted to 20 µM. In addition, the IC50 with K562 [3] came out at 8.5 µM; in the data set on K562 [8] it was 18.3 µM. Moreover, the outcome in the data set on K562 [4], in the data set on K562 [5] and in the data set with K562 [9] was Active. In addition, the minimal effective concentration in the data set on K562 [10] was found to be 4 µM.

Consider `COc1cccc2c1C(=O)c1c(O)c3c(c(O)c1C2=O)C[C@@](O)(C(=O)CO)C[C@@H]3O[C@H]1C[C@H](N)[C@H](O)[C@H](C)O1` [DOXORUBICIN], for which the CC50 with K562 [11] was 2000 nM. The result with K562 [12] was inactive. The Activity with K562 [13] was determined as 11%.

As for `CCCCCCCCCCCC(=O)O[C@H]1[C@H](O[C@@H]2[C@@H](O[C@@H]3O[C@@H](C)[C@H](OC(=O)[C@@H](C)CC)[C@@H](O)[C@H]3OC(=O)/C=C/c3ccccc3)[C@H]3OC(=O)CCCCCCCCC[C@@H](CCCCC)O[C@@H]4O[C@H](C)[C@@H]5OC(C)(C)O[C@@H]5[C@H]4O[C@@H]3O[C@H]2C)O[C@@H](C)[C@H](O[C@@H]2O[C@@H](C)[C@H](O)[C@H]3OC(C)(C)O[C@@H]23)[C@H]1O`, the result in the data set with HL-60, in the data set with MCF7, with MDA-MB-231 and in the data set with A549 was inactive.

`CCCCCCCCCCCC(=O)O[C@H]1[C@H](O[C@@H]2[C@@H](O[C@@H]3O[C@@H](C)[C@H](OC(=O)[C@@H](C)CC)[C@H]4OC(C)(C)O[C@@H]34)[C@H]3OC(=O)CCCCCCCCC[C@@H](CCCCC)O[C@@H]4O[C@H](C)[C@@H]5OC(C)(C)O[C@@H]5[C@H]4O[C@@H]3O[C@H]2C)O[C@@H](C)[C@H](O[C@@H]2O[C@@H](C)[C@H](O)[C@H]3OC(C)(C)O[C@@H]23)[C@H]1O`: the outcome with HL-60, in the data set with MCF7, in the data set with MDA-MB-231 and in the data set with A549 was inactive.

As usually defined, the IC50 is the concentration that gives 50% inhibition.

The record behind these values is ChEMBL document CHEMBL4316648, “Ipomeolides A and B, Resin Glycosides from Ipomoea pes-caprae and Combination Therapy of Ipomeolide A with Doxorubicin” (J Nat Prod, 2019).
